This is a sample that favours compounds with a hit; in the whole collection about 4.3% have one here.
PREPL inh: inhibits the human prolyl oligopeptidase-like enzyme | Q4J6C6 | recombinant PREPL, fluorescence polarization activity-based probe | inhibition, % at 5.96 µM | hit rate 0.68% among 320,000; in the data active = inhibition above about 43%;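 note: 0% = enzyme with DMSO and 100% = wells lacking enzyme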
RBBP9 inhibitor: inhibitors of human serine hydrolase RBBP9; O75884; recombinant RBBP9, FP-Rh probe fluorescence polarization; inhibition, % at 7.94 µM; hit rate 0.2% among 220,000; AID 1515;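 active = inhibition above the campaign mean of all tested compounds plus 3 SD, cut at about 14% in these data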;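 note: plate controls were DMSO wells with RBBP9 for no effect and wells lacking RBBP9 protein for full effect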
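System: RBBP9 protein / Buffer or medium: Tris/NaCl buffer pH 8.0 with 0.1% Pluronic / Probe or stimulus: Serine-hydrolase probe FP-Rh, 375 nM pre-mixing / Dosing: 7.94 µM single dose, 0.794% DMSO / Times: enzyme-compound preincubation 30 min, then probe labeling 45 min, 25 °C / Technique: fluorescence polarization (mP), excitation 525 nm, emission 598 nm / Replication: singlicate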
SUMO HTRF inh: blocks human SUMOylation mediated by UBC9 | inhibition, % at 35 µM | hit rate 0.36% among 290,000 | AID 2006 | P63279 | HTRF SUMOylation assay, SAE1/SAE2 + UBC9, in vitro; in the data active = inhibition above about 50%, passing the limit was not always enough; inconclusive = no clear call, values can overlap the other calls
UBC13 polyUb: blocks human UBC13 polyubiquitin chain formation. AID 485273. hit rate 0.47% among 330,000. inhibition, % at 20 µM. P61088. TR-FRET; in the data active = inhibition above about 45%, passing the limit was not always enough; inconclusive = no clear call, values can overlap the other calls
Rin1-Abl PPI inh: human Rin1-Abl interaction inhibition; TR-FRET Rin1/Abl binding, biochemical; hit rate 0.4% among 360,000; inhibition, % at 7.35 µM; P00519+Q13671; in the data active = inhibition above about 5%, passing the limit was not always enough
ALR H2O2 inh: inhibitors of human sulfhydryl oxidase ALR. inhibition, % (concentration not given with the values). AID 485317. hit rate 3.8% among 290,000. purified ALR, DTT oxidation, H2O2 HRP-luminol luminescence;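 active = mean replicate inhibition above about 79%, with every replicate also reaching it, limit read from the data; inconclusive = only one of the two criteria met; inactive = mean below limit and not every replicate reaching it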
Numbers without * were called inactive; i = inactive; ? = inconclusive; . = no result given.

SMILES | PREPL inh | RBBP9 inhibitor | SUMO HTRF inh | UBC13 polyUb | Rin1-Abl PPI inh | ALR H2O2 inh
CCN1/C(=C/c2ccc3cccc(C)c3[n+]2CC)Sc2ccccc21 | 60.4* | -9.3 | 16.7 | i | -38.7 | 9.6
COc1ccc(NC(C)c2cc(Cl)ccc2O)cc1 (stereo unspecified) | 0.5 | -2.5 | -1.8 | 3.8 | -1.3 | .
CN(C)c1ccc(/C=C/c2cc[n+]([O-])cc2)cc1 | 6.8 | 1.2 | 46.4 | -9.4 | . | 99.5*
Oc1ccccc1/C=N/Nc1nn[nH]n1 | 2.7 | -0.2 | 6.8 | -6.5 | -0.9 | 64.5
Cc1cc(SCC(=O)OC/C(O)=C(\C#N)c2nc3ccccc3[nH]2)c(C)cc1Br | -5.1 | -5.1 | 54.7* | -15.5 | -3.0 | 38.4
CCOC(=O)c1cc(C)n(CCc2ccccc2)c1C | 2.0 | 9.3 | -6.2 | -6.4 | 0.9 | 22.6
O=C(CSc1nccc(=O)[nH]1)Nc1ccc(Br)c(Cl)c1 | -8.6 | -8.1 | 32.4 | -2.6 | 0.0 | 98.3*
O=C(CCCC(=O)N1CCc2ccccc21)N1CCc2ccccc21 | . | . | -0.3 | . | -0.1 | .
COc1ccc(N2CCN(C(=O)CNC(=O)c3cccs3)CC2)cc1 | 4.8 | . | 14.4 | -4.1 | 2.2 | 95.1*
CC(C)CC(=O)Nc1ccc2oc(-c3cccnc3)nc2c1 | -10.9 | -9.6 | 52.8* | 12.1 | 0.8 | -4.8
O=C(CSc1nnc(C2CC2)n1CC1CCCO1)Nc1ccc(Cl)cc1 (stereo unspecified) | 16.4 | . | 12.0 | 4.0 | -1.1 | -4.2
Cc1cc([N+](=O)[O-])nn1Cc1ccc(C(=O)N/N=C/c2ccc(N(C)C)cc2)cc1 | 7.5 | 7.4 | -0.8 | -12.7 | 0.8 | 18.1
S=c1[nH]nc(-c2cccc3ccccc23)n1-c1cccnc1 | -1.6 | 2.4 | 8.8 | -3.9 | -2.0 | 90.9*
COc1ccccc1-n1cnc2cc(NCc3ccccc3O)ccc21 | 17.2 | -0.9 | 10.0 | 5.2 | 0.5 | 97.8*
Clc1ccc2nc(CN3CCCc4ccccc43)cn2c1 | 66.8* | -5.3 | -16.6 | 4.2 | -5.0 | .
CC(=O)Nc1ccc(S(=O)(=O)N(C)CC(=O)OCC(=O)N2CCCC2=O)cc1 | 6.3 | . | . | 3.6 | -0.3 | -1.2
CCn1ncc(C2=NOC(C(=O)Nc3cccc(C(C)=O)c3)C2)c1C (stereo unspecified) | 1.9 | 0.3 | -1.1 | 7.0 | 0.8 | 97.4*
CCOC(=O)Cc1csc(NC(=O)NC2(C(F)(F)F)Oc3cc(Cl)c(Cl)cc3O2)n1 | -4.8 | -20.4 | 8.6 | 11.7 | -1.0 | 98.4*
Nc1ccc(NC(=O)c2cccs2)cc1 | 10.1 | -6.4 | 8.2 | -4.3 | 0.8 | 98.4*
O=C(O)Cn1cc(/C=C2/NC(=O)N(c3ccc(Cl)cc3)C2=O)c2ccccc21 | 2.5 | -18.2 | 15.0 | -20.7 | -1.9 | 92.2*
O=C1C(=Cc2ccc(Br)o2)C(=O)c2ccccc21 | -2.7 | -4.4 | 22.4 | . | 8.7* | 4.8
O=C(CCN1CCN(c2ccccc2)CC1)NNC(=O)c1cccc2ccccc12 | 8.6 | -10.5 | -12.1 | -4.8 | -4.5 | 99.0*
O=C(NNc1nc2ccc(F)cc2s1)c1cccc(F)c1 | -5.6 | -4.9 | 16.2 | -7.9 | -0.6 | 98.2*
Cc1[nH]c2ccc(C(=O)N3CCCCC3)cc2c1C | 29.9 | -0.9 | 8.7 | -9.4 | -0.3 | 95.6*
COC(=O)c1ccc2c(c1)C(C)(C)C(/C=C/c1ccccc1O)=[N+]2C | -303.7 | -154.5 | -1.6 | -105.3 | -4.3 | 87.2*
SMILES | PREPL inh | RBBP9 inhibitor | SUMO HTRF inh | UBC13 polyUb | Rin1-Abl PPI inh | ALR H2O2 inh
N#Cc1ccc(C(=O)NCC(c2ccco2)N2CCCC2)cc1 (stereo unspecified) | 11.2 | -7.6 | 30.0 | 4.0 | -1.5 | 1.0
CCc1nnc(NC(=O)CSc2nnc(C)c(=O)n2N)s1 | 11.7 | . | -8.7 | -0.8 | -0.1 | 94.8*
c1ccc2[nH]c(SCc3cn4cccnc4n3)nc2c1 | -4.2 | -3.1 | -7.3 | -1.0 | 2.9 | 99.2*
O=C(COc1cc2oc(=O)cc(-c3ccccc3)c2cc1Cl)NCc1ccccn1 | -5.2 | . | -4.1 | -0.8 | 0.2 | -7.2
COc1ccccc1-c1cnc(C(O)c2cc(C)ccc2C)[nH]1 (stereo unspecified) | . | . | . | . | 1.1 | .
O=C(N/N=C/c1ccc(C(F)(F)F)cc1)c1ccc(O)cc1 | 7.8 | -0.6 | -11.5 | 1.4 | -1.9 | .
COc1ccc(CC2S/C(=N/N=C/c3ccccc3O)NC2=O)cc1 (stereo unspecified) | -12.7 | -5.7 | 58.2* | 29.7 | -2.2 | .
CC(=O)c1ccc(OCC(=O)OCC(=O)NCc2ccco2)cc1 | 11.4 | . | . | ? | -0.4 | 2.7
O=C(CCC(=O)N1CCN(c2ccc(O)cc2)CC1)c1cccs1 | 15.2 | -5.8 | -4.0 | -15.7 | -2.0 | 99.1*
O=C1N/C(=N/O)S/C1=C\c1ccccc1-n1cccn1 | 0.1 | 2.5 | 10.4 | 17.0 | -0.9 | 93.5*
Cn1c(COc2ccccc2)nnc1SCC(=O)NC1CCCC1 | 2.1 | . | 4.8 | 4.8 | -1.6 | -11.8
COc1cc(C2N(c3ccccc3)CCN2c2ccccc2)cc(OC)c1OC | 17.6 | -3.7 | 18.9 | -8.0 | 2.5 | 99.1*
Cc1cnc(CNC(=O)c2ccc3oc(Cc4ccc(Cl)cc4)nc3c2)cn1 | -59.2 | . | -11.9 | 2.6 | -1.5 | -16.9
Cc1ccc(S(=O)(=O)N(C)c2ccc(OCC(=O)Nc3nc4c(ccc5ccccc54)s3)cc2)cc1 | 21.0 | -5.3 | -35.4 | -13.8 | -3.9 | 83.8*
O=C(NCCc1ccccn1)c1ccc(OC(F)F)cc1 | -5.3 | -5.5 | 15.4 | 5.9 | 0.6 | -5.8
Cc1cc(C)cc(C(O)c2ncc(-c3cccc(F)c3)[nH]2)c1 (stereo unspecified) | . | . | . | . | -4.2 | .
CCOc1ccc(NC(=S)NCCCn2ccnc2)cc1 | 5.7 | 0.0 | 14.2 | 4.6 | -4.3 | 8.6
Cc1cccc(NC(=O)CN(CC2CCCO2)C(=O)c2ccc(S(C)(=O)=O)cc2)c1C (stereo unspecified) | . | . | . | 0.6 | -1.6 | .
Cc1nnc(NC(=O)C2CC(=O)N(c3ccccc3)C2)s1 (stereo unspecified) | 9.8 | . | -1.0 | -3.7 | 0.8 | 1.9
COc1cccc(C2c3[nH]c4ccccc4c3C[C@H]3C(=O)N(c4ccccc4C(=O)NCCCN4CCOCC4)C(=O)N23)c1 (stereo partly specified) | 7.7 | . | 11.0 | 17.3 | 0.3 | 98.5*
CCCCC1(C)OC(=O)C(=Cc2ccc(N(CC)CC)cc2)C(=O)O1 (stereo unspecified) | -19.1 | -19.8 | 17.8 | -154.9 | -2.4 | 96.6*
CN(C(=O)COC(=O)c1nn(C)c(=O)c2ccccc12)c1c(N)n(Cc2ccccc2)c(=O)[nH]c1=O | -8.9 | . | . | 2.7 | -1.3 | -0.5
Cc1ccc2[nH]c(C)c(CCNC(=O)c3c(N)no[n+]3[O-])c2c1 | 2.4 | -2.0 | 3.6 | 11.7 | 2.9 | 98.7*
Cn1c(Cc2nc3ccccc3n2C)nc2ccccc21 | 0.8 | . | . | 0.7 | 2.9 | 6.4
Cc1ccc(O)c(CNc2cnc3ccccc3c2)c1 | -4.3 | . | 2.5 | 16.6 | 1.2 | 97.7*
Cc1ccc(NC(=O)CSc2nnc(C)c(=O)n2N)cc1 | -3.4 | -3.9 | -3.6 | 4.1 | 1.4 | 4.9
COc1ccccc1NC(=S)N(CCN1CCOCC1)Cc1ccccc1F | 7.1 | -8.3 | 21.1 | 2.9 | 0.6 | 4.5
CCCn1c(SCC(=O)Nc2cccc(F)c2)nc(O)cc1=O | 7.6 | . | . | -5.9 | 0.9 | 99.4*
Cc1ccc(/C(O)=C2/C(=O)C(=O)OC2c2ccc(Cl)cc2)cc1 (stereo unspecified) | -10.7 | -11.1 | -3.4 | -9.7 | 2.3 | 92.1*

Bioassay records (PubChem)
